From ChEMBL document CHEMBL3779787, “Amorfrutin C Induces Apoptosis and Inhibits Proliferation in Colon Cancer Cells through Targeting Mitochondria” (J Nat Prod, 2016)
Active and inactive are the calls of the source. The calls are words filed in the database; no cut-off is given here.

Assays:
HT-29 [1] = assay: Upregulation of p21/Cip1 expression in human HT-29 cells at 10 uM after 48 hrs by immunoblotting method; format: functional, cell-based
Outline: (§1)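 HT-29 cells exposed 48 h to 10 μM compound. Whole-cell protein lysates probed for cell-cycle modulators by immunoblotting.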

HT-29 [2] = assay: Induction of ROS generation in human HT-29 cells at 30 uM by CM-H2DCFDA staining-based fluorescence assay in presence of glutathione; format: functional, cell-based
Outline: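 HT-29 (15 000 cells/well) loaded with 50 μM CM-H2DCFDA in PBS for 30 min at 37 °C, washed, then 60 min in phenol red-free DMEM/F-12. 30 μM compound added alone or with NAC 1 mM, GSH 2.5 mM, D3T 25 μM, α-tocopherol 50 μM or ascorbic acid 500 μM. Fluorescence 485/530 nm read kinetically at 37 °C for 22 h; area under curve; means ± SEM, n = 7.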

HT-29 [3] = assay: Upregulation of p27/Kip1 expression in human HT-29 cells at 10 uM after 48 hrs by immunoblotting method; format: functional, cell-based; outline: as §1
[4] = Dissociation constant, pKa of the compound by UV metric method; format: physicochemical
Outline: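 UV-metric titration with 0.15 M KCl at 25 °C: pH 12.0–2.0 at 32–26 μM in methanol/water cosolvent, and pH 12.5–8.9 at 30–21 μM in water.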

T84 = assay: Antiproliferative activity against human T84 cells assessed as cellular DNA content after 96 hrs by CyQUANT NF fluorescence assay relative to control; format: functional
Outline: (§2)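 Cells seeded at 750 (HT-29), 250 (PC-3) or 900 (T84, MCF7) cells/well, treated next day with concentration series for 72 h (HT-29, PC-3) or 96 h (T84, MCF7). Relative cell number from cellular DNA content by fluorescent DNA-binding dye. Variable-slope fit; efficiency = maximal inhibition (100% − Bottom) vs untreated; IC50 relative to the compound's own maximal efficiency.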

HT-29 [5] = assay: Induction of apoptosis in human HT-29 cells assessed as mitochondrial membrane depolarization after 5 mins by JC-1 dye-based fluorescence assay; format: functional, cell-based; conditions: HT-29, 5 min
Outline: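 HT-29 (40 000 cells/well) treated with concentration series for 5 min at 37 °C, then JC-1 added for a further 10 min and washed. Red (560/590 nm) to green (485/520 nm) fluorescence ratio taken as ΔΨm; variable-slope fit for IC50; means ± SD, n = 4.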

MCF7 = assay: Antiproliferative activity against human MCF7 cells assessed as cellular DNA content after 96 hrs by CyQUANT NF fluorescence assay; format: functional, cell-based; conditions: MCF7, 96 h; outline: as §2
HT-29 [6] = assay: Downregulation of CDK4 expression in human HT-29 cells at 10 uM after 48 hrs by immunoblotting method; format: functional, cell-based
Outline: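 HT-29 exposed to 10 μM for 48 h; whole-cell lysates immunoblotted for the indicated proteins (total and cleaved PARP for the apoptosis line).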

HT-29 [7] = assay: Induction of apoptosis in human HT-29 cells assessed as DNA fragmentation by measuring cytoplasmic oligonucleosome level at 30 uM by ELISA; format: functional, cell-based
Outline: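 Cytosolic DNA by ELISA after 4 h treatment. BrdU method: cells (13 000/well) prelabelled with 10 μM BrdU for 2 days at 37 °C, unincorporated BrdU removed before treatment. Oligonucleosome method: 20 000 cells/well, 1 day at 37 °C. Cell-free background subtracted, normalized to vehicle; means ± SEM, n = 4.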

With `COc1c(CC=C(C)C)c(O)c(C(=O)O)c(CCc2ccccc2)c1CC=C(C)C` the Activity (HT-29 [1]) was “Active”, the Activity (HT-29 [2]) was “inactive” and the Activity (HT-29 [3]) was “Active”. It also gave a pKa [4] of 3.5, an Efficacy (T84) of 99% and an IC50 (HT-29 [5]) of 0.6 µM. The IC50 (MCF7) was 14 µM, the Activity (HT-29 [6]) was “Active” and the Activity (HT-29 [7]) was “Active”.
